Screening data deposited in PubChem by several laboratories.
Compounds with a hit are over-represented: about 4.4% of the library has one in this group of screens.
MsrA inhibitor: bovine MsrA enzyme inhibitors, primary screen, biochemical, absorbance, HTS | purified bovine MsrA, absorbance read-out | inhibition, % at 15.5 µM | hit rate 0.75% among 360,000 | AID 651718, 2012; in the data active means inhibition above about 4.5%
HTR2A ag: mouse Htr2a agonists via beta-arrestin recruitment, primary screen, cell-based, luminescence | CHO-K1 mHTR2A beta-arrestin complementation; percent of 30 µM serotonin response | hit rate 0.66% among 360,000 | activation, % at 7.6 µM | 5-hydroxytryptamine receptor 2A (Mus musculus), P35363;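 active means activation above a run cutoff, the mean activation of all tested compounds plus 3 SD, cut at about 14% in these data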
TbMetRS inhib: T. brucei MetRS inhibitors, primary screen, biochemical, luminescence. hit rate 0.4% among 360,000. AID 624268, 2012. purified T. brucei MetRS, ATP depletion, Kinase-Glo luminescence. inhibition, % at 11.9 µM. methionyl-tRNA synthetase (Trypanosoma brucei brucei);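 active means inhibition above a per-plate cutoff of the control wells' mean inhibition plus 3 SD, cut at about 5.5% in these data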
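Test system – parasite MetRS enzyme · Reagent – substrates ATP, L-methionine and bulk Escherichia coli tRNA · Doses – 11.9 µM compound single dose, 0.9% DMSO · Times – 15 min enzyme-compound preincubation, 2 h reaction, 10 min detection, 25 °C · Signal – Kinase-Glo luminescence, ATP depletion format · Controls – DMSO-only wells as low control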
AHR act: AHR activators, primary screen, cell-based, luminescence, luciferase reporter, human. Aryl hydrocarbon receptor (Homo sapiens), P35869. AHR-responsive luciferase reporter cells. activation, % at 5 µM. hit rate 2.5% among 320,000; in the data active means activation above about 47%
bovine MsrA act: bovine MsrA enzyme activators, primary screen, biochemical, absorbance, HTS; Methionine sulfoxide reductase A (Bos taurus); purified bovine MsrA, absorbance read-out; activation, % at 10.6 µM; hit rate 0.3% among 360,000; in the data active means activation above about 7.5%
AI-2 QS modul: Vibrio harveyi AI-2 quorum sensing modulators, primary screen, JMH597 strain, luminescence/OD600 ratio. Vibrio harveyi JMH597 AI-2 luminescence/OD600 ratio, 9 h; active compounds read low; strain lacks LuxN and CqsS sensors; 0 = neutral-control median. hit rate 0.4% among 300,000. activity change, % at 7.5 µM; in the data active means activity change below about -75%, passing the limit was not always enough;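 further: luminescence divided by OD600 gain over 9 h not by final OD600 alone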
Of the large screens only hits and unclear results are named; the others gave an inactive call.

Cc1cc(S(=O)(=O)N2CCOCC2)c(C)s1	none (no result: AI-2 QS modul)
Cc1cc(C)nc(NC(=S)Nc2cccc(F)c2)c1	AHR act 48
Cc1nc(N)[nH]c(=O)c1CCCNc1ccc(CCC2(CCl)OCCO2)cc1	none (no result: AHR act, AI-2 QS modul)
Cc1ccc(-c2ccc(/C=C3/NC(=O)NC3=O)o2)cc1[N+](=O)[O-]	none (no result: AHR act)
N#Cc1ccc(-c2csc(-c3ccno3)n2)cc1	none
CNc1c(NC(=O)C2CCC(C)CC2)c(=O)oc2ccccc12 (centres undefined)	none
N#Cc1ccc(CN2CCN(C(=O)CCNS(=O)(=O)c3ccc(F)c(Cl)c3)CC2)cc1	HTR2A ag 49 (no result: AI-2 QS modul)
CC(=O)Nc1sc2c(c1-c1nc3ccccc3s1)CN(C(C)C)CC2	AHR act 74 (no result: AI-2 QS modul)
O=C(CCC(=O)Nc1ccc(F)cc1)N/N=C/c1ccccc1O	none
CC(C)C[C@H]1COc2cc(Br)ccc2S(=O)(=O)N1Cc1ccc(Cl)cc1	none (no result: HTR2A ag, TbMetRS inhib, AHR act, bovine MsrA act, AI-2 QS modul)
CCCCC(=O)Nc1nc2c(s1)COc1ccccc1-2	AHR act 48.6 (no result: MsrA inhibitor)
Cc1cc(NC(=O)c2ccccc2)cc(NC(=O)c2ccccc2)c1C	AHR act 78.3
O=C(c1ccc2oc(Cc3ccc(Cl)cc3)nc2c1)N1CC[C@H](O)C1	none
Cc1ccccc1C(=O)N[C@@H](Cc1cccnc1)C(=O)N1CCC[C@H]1C(=O)NC1CCCC1	none (no result: HTR2A ag, TbMetRS inhib, AHR act, bovine MsrA act, AI-2 QS modul)
Cc1ccc(/C=C(\NC(=O)c2ccccc2)C(=O)NC2CCN(Cc3ccccc3)CC2)o1	none
COc1cccc(C(C)(O)c2nc(-c3ccc(OC)nc3)cs2)c1 (centres undefined)	none (no result: AHR act, AI-2 QS modul)
O=C(NCc1ccc2c(c1)OCO2)C1(S(=O)(=O)c2ccccc2)CC1	AHR act 70
Cc1ccsc1C(=O)Nc1nc2ccccc2[nH]1	AHR act 110.6
O=C(Cc1cccs1)NNC(=S)NCc1ccc(Cl)cc1	none
O=C1CCCCC1Nc1ccc([N+](=O)[O-])cc1 (centres undefined)	none (no result: AHR act, AI-2 QS modul)
O=C(NCc1cccc(C(F)(F)F)c1)C1CCCN(c2cnccn2)C1 (centres undefined)	AHR act 52
Cc1ccccc1NC(=O)Nc1cccs1	none
Clc1ccc(-c2nnc3sc(-c4ccc(Br)o4)nn23)c(Cl)c1	none
COc1ccc(C(C)(C)C)cc1NC(=O)Nc1ccc2c(c1)OCO2	AHR act 79
Cc1nn(CC(=O)N(C)C)c(=O)c2ccccc12	none
COc1ccc(NC(=O)COc2cccc3c2CCN(C)C3=O)c(OC)c1	AHR act 77.4
O=C(Nc1cc(C(F)(F)F)ccc1-n1cncn1)c1cn2ccccc2n1	AHR act 78 (no result: AI-2 QS modul)
c1ccc(CCc2nc3ccccc3[nH]2)cc1	none
O=C(CNc1cccc2ccccc12)N/N=C/C=C/c1ccco1	MsrA inhibitor 4.6
COC(=O)[C@]12C[C@H](CC(=O)NCCC(C)C)C(=O)N(Cc3ccccc3)C1=C[C@H](C(C)C)O[C@@H]2C1CC1	none (no result: HTR2A ag, TbMetRS inhib, AHR act, bovine MsrA act, AI-2 QS modul)
COc1cccc(N=Cc2c(O)c3ccccc3oc2=O)c1	none
CC(Cc1ccccc1)NC(=O)CCCN1C(=O)c2ccccc2C1=O (centres undefined)	none
COc1cc2c(cc1[N+](=O)[O-])-c1ccc([N+](=O)[O-])cc1C2=NO	none (no result: AHR act, AI-2 QS modul)
CC(C)(C)c1ccc(NC(=O)c2ccsc2)cc1	none
CC(C)C(=O)N1CCN(c2ccccc2NC(=O)c2ccc(C#N)cc2F)CC1	none
COc1cc(-c2noc(-c3cccs3)n2)cc(OC)c1OC	AHR act 48
CC(=O)c1ccc(NC(=S)N2CCN(CCN3C(=O)c4cccc5cccc(c45)C3=O)CC2)cc1	AHR act 122
CSc1nc2sc3c(c2c(=O)n1C)CCC(C)C3 (centres undefined)	AHR act 56.0
CCc1nnc(NC(=O)c2oc3ccccc3c2COC(C)C)s1	AHR act 74 (no result: AI-2 QS modul)
CC(C)(C)c1ccc(-c2nc(N)nc(N)n2)cc1	none
Cn1cc(Cl)c(C(=O)Nc2nccs2)n1	none
COc1cccc(NC(=S)Nc2cc(C)cc(C)n2)c1	AHR act 66
O=C(Nc1ccc(OCc2ccccc2)cc1)c1ccccc1	none
COc1ccccc1/C=N\N=C(\N)c1ccccn1	AHR act 71
CC1=C(C#N)C(=O)NC(=O)/C1=C\c1ccc(-c2cc(C)c(C)cc2[N+](=O)[O-])o1	MsrA inhibitor 9.0 (no result: AHR act)
O=C1CS/C(=N/N=C/c2ccncc2)N1	none
CCOCC(=O)Nc1c(C(=O)Nc2ccccc2OC)oc2ccccc12	AHR act 73.0
COc1ccccc1NC(=O)c1oc2ccccc2c1NC(=O)C1CC1	AHR act 63.5
Nc1nc(NCC2CCCO2)nc(Nc2ccc(F)cc2)c1[N+](=O)[O-] (centres undefined)	AHR act 75.7
O=C(c1ccncc1)N1CCN(c2ccc(F)cc2)CC1	none
Oc1ccc(Cl)cc1C1=NNC(c2ccc(Cl)cc2)C1 (centres undefined)	AHR act 77
Cc1[nH]n(-c2ccccc2)c(=O)c1N=Nc1cccc(Cl)c1	AHR act 58.2
Cc1cnccc1CN(C)Cc1cn(C)nc1-c1cccc(Cl)c1	AHR act 67.0
CCCCNC(=O)C[C@H]1C[C@@]2(C(=O)OC)C(=C[C@H](C(C)(C)C)O[C@@H]2C)N(CCC2=CCCCC2)C1=O	none (no result: HTR2A ag, TbMetRS inhib, AHR act, bovine MsrA act, AI-2 QS modul)
Cc1noc(C)c1COC(=O)c1ccc(F)c(S(=O)(=O)N2CCOCC2)c1	none (no result: AI-2 QS modul)
CC12CCC3c4ccc(OCCCO)c([N+](=O)[O-])c4CCC3C1CCC2=O (centres undefined)	none (no result: HTR2A ag, TbMetRS inhib, AHR act, bovine MsrA act, AI-2 QS modul)
Cc1cccc(C(=O)Nc2cccc(NC(=O)c3ccccc3)c2)c1	none
O=C(O)CSCC(=O)N1CCN(Cc2ccc3c(c2)OCO3)CC1	none (no result: MsrA inhibitor)
COc1ccccc1N1CCN(/N=C/C=C\c2ccccc2[N+](=O)[O-])CC1	none
O=C1c2ccccc2C(=O)C1Cc1cccc2ccccc12	AHR act 61.1
CCC(=O)OC1(C)C(=O)C2=COC(c3ccc(OC)cc3)=CC2=C(Br)C1=O (centres undefined)	bovine MsrA act 10
O=C(Nc1ccc2c(c1)OCCO2)c1cc2sccc2n1Cc1ccccc1	none
COc1ccc(C(=O)Nc2ccc3[nH]ncc3c2)cc1OC	AHR act 48
